Assay [1] deals with Mycobacterium tuberculosis. In words: Antimycobacterial activity against isoniazid-resistant Mycobacterium tuberculosis H37Rv ATCC 35822 assessed as inhibition of bacterial growth by agar plate dilution method. Format: functional. Put shortly: (§1)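 MIC determined by agar plate dilution method; isoniazid and rifampin run as references.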
For assay [2], the system named is Mycobacterium tuberculosis. As to the kind of experiment: Antimycobacterial activity against rifampicin-resistant Mycobacterium tuberculosis H37Rv ATCC 35838 assessed as inhibition of bacterial growth by agar plate dilution method. It is filed as functional. Put shortly: as §1

Values after ≈ are worked out from the molar mass of the structure shown.

In the case of `CC(C)=CCC/C(C)=C/COc1ccc(C(=O)OCCCOc2cccc(Nc3nc4ccccc4c(=O)o3)c2)cc1`, the minimum inhibitory concentration (MIC) in assay [1] worked out at 4.4 mg/L (≈ 7.74 µM); in assay [2], 2.6 mg/L (≈ 4.57 µM).

With `CC(C)=CCC/C(C)=C/CC/C(C)=C/COc1ccc(C(=O)OCCCOc2cccc(Nc3nc4ccccc4c(=O)o3)c2)cc1`, the MIC amounted to 2.3 mg/L (≈ 3.61 µM) in assay [1] and 1.8 mg/L (≈ 2.83 µM) in assay [2].

With `NNC(=O)c1ccncc1` [ISONIAZID], the MIC in assay [1] is greater than 8 mg/L; in assay [2] it was 0.25 mg/L (≈ 1.82 µM).

Regarding `CO[C@H]1/C=C/O[C@@]2(C)Oc3c(C)c(O)c4c(O)c(c(/C=N/N5CCN(C)CC5)c(O)c4c3C2=O)NC(=O)/C(C)=C\C=C\[C@H](C)[C@H](O)[C@@H](C)[C@@H](O)[C@@H](C)[C@H](OC(C)=O)[C@@H]1C` [RIFAMPIN], the values for the MIC in assay [1] and in assay [2] were 0.03 mg/L (≈ 0.0365 µM) and greater than 2 mg/L, respectively.
